Assay outcomes as filed in PubChem BioAssay.
ABCG2 inh – human ABCG2 inhibition, ABCB1 as counter-screen; Q9UNQ0; IgMXP3 cells, JC-1 efflux, flow cytometry; inhibition, % at 6.6 µM; hit rate 0.1% among 190,000; AID 1325;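 active = inhibition above 80%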;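 note: 0% = DMSO and 100% = nicardipine control wells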
Target sequence (Q9UNQ0 whole entry, looked up): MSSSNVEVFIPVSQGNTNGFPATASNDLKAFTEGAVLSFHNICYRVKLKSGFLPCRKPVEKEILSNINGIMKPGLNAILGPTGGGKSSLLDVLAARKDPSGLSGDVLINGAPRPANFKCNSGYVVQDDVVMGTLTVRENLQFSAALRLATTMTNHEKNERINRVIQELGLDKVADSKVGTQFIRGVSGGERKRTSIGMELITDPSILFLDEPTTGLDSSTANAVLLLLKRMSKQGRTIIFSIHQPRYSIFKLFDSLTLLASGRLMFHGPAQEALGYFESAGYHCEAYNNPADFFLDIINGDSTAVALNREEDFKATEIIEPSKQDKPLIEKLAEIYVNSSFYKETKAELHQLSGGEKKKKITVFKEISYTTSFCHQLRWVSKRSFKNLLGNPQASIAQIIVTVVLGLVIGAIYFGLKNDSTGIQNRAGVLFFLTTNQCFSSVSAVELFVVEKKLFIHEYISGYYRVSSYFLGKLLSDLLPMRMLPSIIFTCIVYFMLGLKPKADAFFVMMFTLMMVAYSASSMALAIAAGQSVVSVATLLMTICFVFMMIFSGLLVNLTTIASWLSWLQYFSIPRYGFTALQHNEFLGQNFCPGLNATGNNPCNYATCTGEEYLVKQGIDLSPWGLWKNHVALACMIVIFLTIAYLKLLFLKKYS
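Times: 10 min at 25 °C | Test system: Two drug-resistant human cell lines, ABCG2 and ABCB1 | Quantity: 3 million cells/mL final, two lines in 1:1 ratio | Signal: Flow cytometry, 530 nm JC-1 signal | Dosing: Compound at 6.6 µM | Controls: Nicardipine and DMSO wells | Reagent: JC-1 as fluorescent efflux pump substrate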
GSH fluor – compound fluoresces at 488/530 nm on GSH beads | GSH beads flow cytometry, compound fluorescence 488/530 nm; hits give high values | fluorescence (KMESF) at 10 µM | hit rate 0.25% among 190,000 | AID 1776; in the data active = fluorescence above about 89;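 note: glutathione beads carrying GST-tagged Bcl family fusion proteins plus one bare bead set; values are compound well signal with DMSO vehicle wells as background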
PKD1 inh – inhibitors of human PKD1 kinase; PKD1 kinase fluorescence polarization assay; inhibition, % (concentration not given with the values); hit rate 0.056% among 200,000
Avidin bead fluor – compound fluoresces at 488/530 nm on avidin beads; compound fluorescence 488/530 nm, flow cytometry; hits give high values; fluorescence (KMESF) at 10 µM; hit rate 0.38% among 220,000; in the data active = fluorescence above about 47
ABCB1 inh – human ABCB1 inhibition, ABCG2 as counter-screen; P08183; CCRF-Adr cells, JC-1 efflux, flow cytometry; inhibition, % at 6.6 µM; hit rate 0.067% among 190,000; in the data active = inhibition above about 40%;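 note: 0% = vehicle and 100% = reference inhibitor; higher value means more JC-1 retained so stronger ABCB1 efflux block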
Lmaj promast – reduces viability of Leishmania major promastigotes; hit rate 9% among 200,000; AID 1063; inhibition, % at 10 µM; resazurin fluorescence viability;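 note: promastigotes grown with compound for 44 hours at 28 °C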
Numbers without * were called inactive; x = no result given. The full list was thinned out, with hits kept by preference. Cut-off read from the data, not from the text of the source, unless noted: active = inhibition above about 50%; inactive = the rest.

SMILES	ABCG2 inh	GSH fluor	PKD1 inh	Avidin bead fluor	ABCB1 inh	Lmaj promast
Fc1cccc(Nc2nc(-c3ccncc3)nc3ccccc23)c1	3	12	-7	7	1	61*
O=C(Nc1ccc(S(=O)(=O)Nc2ccc(F)cc2)cc1)c1ccc(CN2CCOCC2)cc1	2	25	6	9	0	98*
CC(CCc1ccccc1)N1CCN(Cc2ccccc2)CC1 (configuration not stated)	1	9	-5	13	1	97*
Cc1ccc(C(=O)NCCCN2CCOCC2)cc1	x	x	-6	x	x	8
Cc1nc2c(ccc3nc(NC(=O)c4ccc5c(c4)OCCO5)sc32)s1	-5	10	8	8	-1	63*
CN(C)c1ccc(N/C=C/C(=O)C(C)(C)C)cc1	7	23	1	30	1	54*
Cc1[nH]n2c(=O)c3c(nc2c1-c1cccc2ccccc12)CCC3	1	8	8	23	0	-2
COc1ccc(C(=O)NCCc2nnc3ccc(SCC(=O)Nc4cc(C)on4)nn23)cc1	1	24	-14	9	0	-4
O=C(NC1CCS(=O)(=O)C1)C1CCCN(S(=O)(=O)c2ccc(Cl)cc2)C1 (configuration not stated)	4	11	3	10	0	-7
Cn1nccc1NC(=O)COCC(=O)O	x	x	x	6	x	x
Cc1cccc2cc(CN(CC3CCCO3)C(=S)Nc3ccccc3)c(=O)[nH]c12 (configuration not stated)	-2	16	15	13	0	71*
COc1cccc(/C=C/C(=O)OCC(=O)c2c[nH]c3ccccc23)c1OC	0	22	0	6	0	-2
Cc1cnn(-c2cc(Oc3ccccc3)ncn2)c1	3	9	-7	37	0	-5
COC(=O)C1CCN(CCCOc2ccc(CN3CCN(c4ccc([N+](=O)[O-])cc4)CC3)cc2)CC1	6	18	9	5	1	95*
Cc1cccc(Oc2ccc(Cl)cc2N)c1	5	13	-1	16	0	-1
c1ccc(CC2CCN(C(c3cccs3)c3nnnn3C3CCCC3)CC2)cc1 (configuration not stated)	3	33	-7	15	2	64*
CCCNC(=O)CC1Sc2ccccc2NC1=O (configuration not stated)	0	30	-5	14	0	-4
Cc1ccc(C(=O)N/C(=C/c2ccc(-c3ccc(Br)cc3)o2)C(=O)NC2CCS(=O)(=O)C2)cc1 (configuration not stated)	7	5	-14	14	1	69*
Cc1ccc(-c2c[n+](CC(=O)Nc3ccc(C)cc3C)c3n2CCC3)cc1	x	x	x	6	x	x
CC(c1ccccc1)C1CC(=O)N(c2cc(Cl)ccn2)C1=O (configuration not stated)	x	x	x	6	x	x
O=C(Nc1nc(COc2ccccc2)cs1)c1ccccc1F	9	13	5	1	1	1
COC(=O)Nc1ccc(S(=O)(=O)N2c3ccccc3CCC2C)cc1 (configuration not stated)	9	12	-6	33	0	100*
CC1=C(CCN2CCN(C3CCCC3)C(CCO)C2)C(C)(C)CCC1 (configuration not stated)	3	9	1	3	3	83*
Cc1nc(NC(=O)c2ccc(Cl)cc2)sc1-c1csc(Nc2cccc(F)c2)n1	-2	12	12	20	-1	10
CCC(C)(C)NC(=O)C(c1ccccc1)N(Cc1cccs1)C(=O)Cn1nnc2ccccc21 (configuration not stated)	x	x	-6	x	x	68*
SMILES	ABCG2 inh	GSH fluor	PKD1 inh	Avidin bead fluor	ABCB1 inh	Lmaj promast
CCOc1ccc2nc(C)cc(Nc3cccc([N+](=O)[O-])c3)c2c1	3	10	-9	6	0	100*
O=C(NC(=S)N1CCN(C/C=C/c2ccccc2)CC1)c1ccc(Cl)nc1	x	x	x	6	x	x
COc1cccc([C@@H]2Oc3ccc(OC)cc3C(=O)[C@H]2O)c1	4	19	-5	10	0	14
CC(C)CC(=O)NC(c1cccs1)c1ccc2cccnc2c1O (configuration not stated)	3	11	-3	23	0	100*
COC(=O)c1cc2c(-c3ccccc3)cc3ccccn3c-2c1C(=O)OC	6	67	1	10	2	88*
C=CCc1cc(Cl)ccc1OCCN(C)C	2	24	17	14	1	96*
Cc1c(Cl)cn2c(=O)cc(CN3CCN(c4ccc(F)cc4)CC3)nc2c1Cl	-2	17	0	10	-1	-6
CNc1ccc(Br)cc(C(=O)/C=C/c2cccc(Cl)c2Cl)c1=O	3	14	-12	11	2	96*
N=c1ncn(Cc2ccccc2)c2nc(SCCOc3ccccc3)[nH]c12	33	12	-20	23	1	3
Oc1c(C(Nc2cccc(C(F)(F)F)c2)c2ccncc2)ccc2cccnc12 (configuration not stated)	-3	15	-3	9	-1	100*
COc1ccc(N2CCN(C(=O)c3c(C)nn(-c4ccccc4)c3C)CC2)cc1	0	11	0	8	0	50*
COc1ccc(-c2cc3ccccc3n2CC(O)CN2CCC(C)CC2)cc1 (configuration not stated)	-1	16	3	10	0	87*
COc1ccc(/C(N)=N/OC(=O)CN(C)S(=O)(=O)c2ccc(C)cc2)cc1	9	14	2	10	1	1
CCN(CC)S(=O)(=O)c1ccc(C(=O)Nc2nnc(-c3ccco3)o2)cc1	0	22	10	8	-1	92*
CC(C)OC(=O)c1ccc(NC(=O)Cn2c(-c3nonc3N)nc3ccccc32)cc1	1	29	-5	6	1	51*
Cc1ccc(C(=O)NC2CC3CCCC(C2)N3C(=O)NC2CCCCC2)cc1 (configuration not stated)	1	36	-1	7	1	-4
Cc1cccc(Cn2c(=O)c3c(nc4n3CCN4Cc3ccco3)n(C)c2=O)c1	30	23	-13	56*	4	-12
CCCN1C2=C(C(=O)CC(C)(C)C2)C(c2ccc(F)cc2)C2=C1c1ccccc1C2=O (configuration not stated)	0	13	-8	27	0	72*
O=C(Nc1ccccc1)C1=C[C@@H](c2csc3ccccc23)C[C@@H](OCc2ccc(CO)cc2)O1	7	20	5	5	2	58*
COc1ccc(C(=O)/C=C/c2ccc(N(C)C)cc2)c(OC)c1	x	x	x	5	x	x
CC(C)N(c1ccccc1)c1ccc(NC(=O)C2CCCO2)cc1 (configuration not stated)	3	266*	-7	7	1	1
CC(=O)N(Cc1c(C)nn(-c2ccccc2)c1Cl)c1ccc(Cl)cc1	2	26	0	6	1	17
